# Data taken from ChEMBL document CHEMBL1833904, “Antiplasmodial and antiproliferative pseudoguaianolides of Athroisma proteiforme from the Madagascar Dry Forest” (J Nat Prod, 2011).
# Experiments:
# [1] = system: A2780; assay: Antiproliferative activity against human A2780 cells; type: cell-based
# [2] = system: Plasmodium falciparum; assay: Antiplasmodial activity against chloroquine-sensitive Plasmodium falciparum HB3 after 72 hrs SYBR green 1 dye based by fluorometric method; type: functional, organism-based; details: HB3, 72 h
# Method in brief: (§1)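 Sorbitol-synchronised ring-stage cultures (>95% rings), final 1% hematocrit and 0.5% parasitemia, added to prewarmed wells holding sample diluted in complete medium from DMSO stock. Incubated 72 h at 37 °C under 90% N, 5% O2, 5% CO2. SYBR Green I added, 1 h at 37 °C, fluorescence ex 490/em 530 nm. Triplicate IC50s averaged (±S.E.M.); chloroquine positive control.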
# [3] = system: Plasmodium falciparum; assay: Antiplasmodial activity against chloroquine-resistant Plasmodium falciparum Dd2 after 72 hrs by SYBR green 1 dye based fluorometric method; type: functional, organism-based; details: Dd2, 72 h; method in brief: as §1
# [4] = system: Plasmodium falciparum; assay: Resistance factor, ratio of IC50 for chloroquine-resistant Plasmodium falciparum Dd2 to IC50 for chloroquine-sensitive Plasmodium falciparum HB3; type: functional
IC50 [1] [nM],SMILES,IC50 [2] [µM],IC50 [3] [µM],Ratio IC50 [4]
1900,C=C1C(=O)O[C@@H]2[C@@H](C)[C@@H]3C=CC(=O)[C@@]3(C)[C@@H](OC(=O)/C=C(\C)CC)[C@H]1[C@H]2OC(=O)CC(C)(O)CC (relative stereo),,,
570,C=C1C(=O)O[C@@H]2[C@@H](C)[C@@H]3C=CC(=O)[C@@]3(C)[C@@H](OC(=O)/C(C)=C\C)[C@H]1[C@H]2OC(=O)CC(C)(C)O (relative stereo),,,
380,C=C1C(=O)O[C@@H]2[C@@H](C)[C@@H]3C=CC(=O)[C@@]3(C)[C@@H](OC(=O)/C(C)=C\C)[C@H]1[C@H]2OC(=O)CC(C)(O)CC (relative stereo),,,
2500,C=C1C(=O)O[C@H]2C[C@@H](C)[C@@H]3[C@@H](OC(=O)C(C)C)C[C@@H](OC(C)=O)[C@@]3(C)[C@H](O)[C@H]12 [ATHROLIDE B],,,
17,CC(=O)O[C@H]1C(=O)[C@@]2(C)[C@H]([C@H](OC(=O)c3ccccc3)[C@]3(O)C[C@H](OC(=O)[C@H](O)[C@@H](NC(=O)c4ccccc4)c4ccccc4)C(C)=C1C3(C)C)[C@]1(OC(C)=O)CO[C@@H]1C[C@@H]2O [PACLITAXEL],,,

SMILES,IC50 [1] [nM],IC50 [2] [µM],IC50 [3] [µM],Ratio IC50 [4]
C=C1C(=O)O[C@H]2C[C@@H](C)[C@@H]3[C@@H](OC(=O)C(C)C)C[C@@H](OC(C)=O)[C@@]3(C)[C@@H](OC(C)=O)[C@H]12 [ATHROLIDE A],2100,34.3,32.7,1
